Data from ChEMBL document CHEMBL1132570, “Synthesis of cytotoxic indenoisoquinoline topoisomerase I poisons” (1999).

Tests used:
[1] = tested on: DU-145; test: Cytotoxicity against prostate DU-145 human cancer cell line.; format: functional
Outline: (§1)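 GI50 = concentration giving 50% growth inhibition, from a screen of about 55 human cancer cell lines over a 10^-8 to 10^-4 M test range. Values come from two determinations where a population standard deviation is shown, otherwise from single determinations.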

[2] = tested on: HOP-62; test: Cytotoxicity against lung HOP-62 human cancer cell line.; format: functional; outline: as §1
[3] = tested on: HCT-116; test: Cytotoxicity against colon HCT116 human cancer cell line.; format: functional; outline: as §1
[4] = tested on: MDA-MB-435; test: In vitro cytotoxicity against MDA-MB-435 (Human breast cancer) cell line.; format: functional; outline: as §1
[5] = tested on: OVCAR-3; test: Cytotoxicity against ovarian OVCAR-3 human cancer cell line.; format: functional; outline: as §1
[6] = tested on: UACC-62; test: In vitro cytotoxicity against UACC-62 (Human melanoma) cell line.; format: functional; outline: as §1
[7] = target: T1, DNA topoisomerase 1 (Homo sapiens) (UniProt P11387); test: The activity was examined against DNA topoisomerase I mediated DNA cleavage using 3''-End-labelled 161 BP plasmid DNA.+ indicates between 20 and 50% of the activity of 1 uM camptothecin
T1 sequence (whole entry): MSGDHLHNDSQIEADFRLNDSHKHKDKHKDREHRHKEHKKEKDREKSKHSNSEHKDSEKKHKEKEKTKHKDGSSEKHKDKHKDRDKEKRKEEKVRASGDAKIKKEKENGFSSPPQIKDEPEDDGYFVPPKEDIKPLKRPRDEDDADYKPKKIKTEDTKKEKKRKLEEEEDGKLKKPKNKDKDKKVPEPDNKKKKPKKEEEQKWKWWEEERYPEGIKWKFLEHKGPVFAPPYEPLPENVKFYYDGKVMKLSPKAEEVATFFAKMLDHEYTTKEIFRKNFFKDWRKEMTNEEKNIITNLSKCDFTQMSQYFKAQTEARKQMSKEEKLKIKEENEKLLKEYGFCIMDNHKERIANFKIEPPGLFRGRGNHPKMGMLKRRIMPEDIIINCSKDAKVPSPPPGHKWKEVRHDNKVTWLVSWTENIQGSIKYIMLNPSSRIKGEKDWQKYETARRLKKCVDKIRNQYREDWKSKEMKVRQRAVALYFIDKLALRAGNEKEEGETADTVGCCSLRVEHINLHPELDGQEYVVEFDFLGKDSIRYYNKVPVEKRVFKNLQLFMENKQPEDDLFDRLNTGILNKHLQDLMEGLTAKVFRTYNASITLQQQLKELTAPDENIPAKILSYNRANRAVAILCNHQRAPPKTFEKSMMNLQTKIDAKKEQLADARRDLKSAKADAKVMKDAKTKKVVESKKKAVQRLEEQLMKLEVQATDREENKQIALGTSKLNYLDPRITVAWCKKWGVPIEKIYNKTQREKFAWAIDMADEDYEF
Outline: (§2)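 A 161 bp PvuII–HindIII fragment of pBluescript SK(–) was 3'-end-labeled at the HindIII site with [α-32P]dCTP by Klenow fill-in. About 50 000 dpm per reaction was incubated with top1 and drug (0.1–300 μM) at 30 °C for 30 min, then stopped with 0.5% SDS (final). Products were run on 16% polyacrylamide/7 M urea gels at 51 °C and imaged by phosphorimager.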

[8] = tested on: SF-539; test: Compound was tested for its cytotoxicity against CNS SF-539 cell line; format: functional; details: Homo sapiens; outline: as §1
[9] = target: T1, DNA topoisomerase 1 (Homo sapiens); test: The activity was examined against DNA topoisomerase I mediated DNA cleavage using 3'-End-labelled 161 BP plasmid DNA. 0 indicates inactive; outline: as §2
[10] = tested on: MDA-MB-435; test: Compound was tested for its cytotoxicity against breast MDA-MB-435 Human cancer cell line; format: functional; outline: as §1
[11] = tested on: SN12C; test: In vitro cytotoxicity against SN12C (Human renal cancer) cell line.; format: functional; outline: as §1
[12] = tested on: SF-539; test: Compound was tested for its cytotoxicity against CNS SF-539 Human cancer cell line; format: functional; outline: as §1
[13] = target: T1, DNA topoisomerase 1 (Homo sapiens); test: The activity was examined against DNA topoisomerase I mediated DNA cleavage using 3'-End-labelled 161 BP plasmid DNA.0 indicates inactive; outline: as §2
[14] = target: T1, DNA topoisomerase 1 (Homo sapiens); test: The activity was examined against DNA topoisomerase I mediated DNA cleavage using 3''-End-labelled 161 BP plasmid DNA. + indicates between 20 and 50% of the activity of 1 uM camptothecin; outline: as §2
[15] = target: T1, DNA topoisomerase 1 (Homo sapiens); test: The activity was examined against DNA topoisomerase I mediated DNA cleavage using 3''-End-labelled 161 BP plasmid DNA. +/- indicates less than 20% of the activity 0f 1 uM camptothecin; outline: as §2

Compound | GI50 [1] | GI50 [2] | GI50 [3] | GI50 [4] | GI50 [5] | GI50 [6] | Top1 cleavage activity [7] | GI50 [8] | Top1 cleavage activity [9] | GI50 [10] | GI50 [11] | GI50 [12] | Top1 cleavage activity [13] | Top1 cleavage activity [14] | Top1 cleavage activity [15]
CCCCn1c2c(c3cc(OC)c(OC)cc3c1=O)C(=O)c1cc3c(cc1-2)OCO3 | 16 µM | 16 µM | 45 µM | > 100 µM | 78 µM | 21 µM | 20-50% of the activity of 1 uM camptothecin | – | – | – | – | – | – | – | –
COc1cc2c3c(n(C)c(=O)c2cc1OC)-c1cc(OC)c(OC)c(OC)c1C3=O | > 100 µM | > 100 µM | > 100 µM | – | > 100 µM | 55 µM | – | > 100 µM | 0 | > 100 µM | > 100 µM | – | – | – | –
CC[n+]1cc2cc(OC)c(OC)cc2c2c1-c1cc3c(cc1C2)OCO3 | 58 µM | 22 µM | 13 µM | 14 µM | 1.9 µM | – | – | – | – | – | 2.7 µM | 56 µM | – | – | –
C=CCN1C(=O)c2cc(OC)c(OC)cc2[C@H]2C(=O)c3cc4c(cc3[C@H]21)OCO4 | 0.77 µM | 0.36 µM | 0.34 µM | – | 1.78 µM | 0.38 µM | – | – | 0 | 1.4 µM | – | – | – | – | –
COc1cc2c3c(n(C)c(=O)c2cc1OC)-c1cc(OCc2ccccc2)c(OCc2ccccc2)cc1C3=O | > 100 µM | 46 µM | 80 µM | > 100 µM | 58 µM | > 100 µM | – | – | – | – | > 100 µM | 39 µM | 0 | – | –
C=CCn1c2c(c3cc(OC)c(OC)cc3c1=O)C(=O)c1cc3c(cc1-2)OCO3 | 3.2 µM | 3.4 µM | 2.3 µM | 5.2 µM | 6.6 µM | – | 20-50% of the activity of 1 uM camptothecin | – | – | – | 2.6 µM | 2.2 µM | – | – | –
CCN1Cc2cc(OC)c(OC)cc2[C@@H]2[C@H]1c1cc3c(cc1[C@@H]2O)OCO3 | 41 µM | 30 µM | 35 µM | 25 µM | 24 µM | – | – | – | 0 | – | 26 µM | 50 µM | – | – | –
CCCCn1c2c(c3ccccc3c1=O)C(=O)c1cc3c(cc1-2)OCO3 | 38 µM | 17 µM | 2.9 µM | > 100 µM | 94 µM | 8.2 µM | 20-50% of the activity of 1 uM camptothecin | – | – | – | 37 µM | 9 µM | – | – | –
O=C(O)CCCn1c2c(c3ccccc3c1=O)C(=O)c1ccccc1-2 | 48 µM | 87 µM | 40 µM | > 100 µM | > 100 µM | 73 µM | – | – | – | – | 27 µM | – | – | – | –
COc1cc2c3c(n(CCCCCO)c(=O)c2cc1OC)-c1cc2c(cc1C3=O)OCO2 | 5.1 µM | 8.7 µM | > 100 µM | > 100 µM | > 100 µM | > 100 µM | – | – | – | – | – | – | – | 20-50% of the activity of 1 uM camptothecin | –
COc1cc2c3c(n(C)c(=O)c2cc1OC)-c1cc2c(cc1C3=O)OCO2 | 37 µM | 1.3 µM | 35 µM | 96 µM | – | 4.2 µM | – | – | – | – | 68 µM | 41 µM | – | – | –
Cn1c2c(c3ccccc3c1=O)C(=O)c1cc3c(cc1-2)OCO3 | > 100 µM | 22 µM | 54 µM | – | > 100 µM | > 100 µM | 20-50% of the activity of 1 uM camptothecin | – | – | – | > 100 µM | – | – | – | –
COc1cc2c(cc1OC)[C@H]1C(=O)c3cc(OS(C)(=O)=O)c(OC)cc3[C@H]1N(C)C2=O | – | – | – | – | – | – | – | – | – | – | – | – | – | – | +/-
